Assay outcomes from PubChem BioAssay.
An excerpt weighted towards active compounds, which were near 5.8% of everything screened.
GASC1 inh – blocks human GASC-1 (KDM4C) demethylase activity. GST-KDM4C 2-372, H3K9me3 peptide, LANCE TR-FRET. AID 720574. 96,000 compounds, 0.15% hits. Q9H3R0. inhibition, % at 12.5 µM;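 active = mean replicate inhibition above about 25%, with at least 55% of replicates also reaching it, limit read from the data, passing the limit was not always enough; inconclusive = only one of those two conditions met; inactive = neither condition met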
Target sequence (Q9H3R0 2-372 limits assumed): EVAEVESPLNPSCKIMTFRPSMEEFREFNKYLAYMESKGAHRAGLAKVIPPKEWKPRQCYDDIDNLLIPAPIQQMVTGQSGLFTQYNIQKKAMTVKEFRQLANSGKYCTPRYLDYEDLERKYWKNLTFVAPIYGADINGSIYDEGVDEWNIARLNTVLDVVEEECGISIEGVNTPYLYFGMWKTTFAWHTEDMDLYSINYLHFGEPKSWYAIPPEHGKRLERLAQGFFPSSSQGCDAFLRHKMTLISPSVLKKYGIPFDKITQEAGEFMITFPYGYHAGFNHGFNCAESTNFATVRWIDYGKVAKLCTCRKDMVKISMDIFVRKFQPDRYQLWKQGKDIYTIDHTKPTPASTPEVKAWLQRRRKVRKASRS
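Material: N-terminal GST-fused human GASC-1 (KDM4C) fragment, residues 2-372. Input: 10 nM enzyme. Incubation: enzyme reaction 30 min, then detection 60 min, both room temperature. Doses: one test concentration per compound. Read-out basis: inhibition from TR-FRET ratio decrease. Detection: LANCE TR-FRET, excitation 340 nm, emissions 618 and 671 nm.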
IDH1 mut inh – inhibitors of human IDH1 R132H. AID 624101. IDH1 R132H reductase, diaphorase/resazurin fluorescence, 60 min. 70,000 compounds, 0.18% hits. inhibition, % at 10 µM. O75874; in the data active = inhibition above about 34%; inconclusive = no clear call, values can overlap the other calls; inactive = below about 11%
Target sequence (O75874 whole entry R132H): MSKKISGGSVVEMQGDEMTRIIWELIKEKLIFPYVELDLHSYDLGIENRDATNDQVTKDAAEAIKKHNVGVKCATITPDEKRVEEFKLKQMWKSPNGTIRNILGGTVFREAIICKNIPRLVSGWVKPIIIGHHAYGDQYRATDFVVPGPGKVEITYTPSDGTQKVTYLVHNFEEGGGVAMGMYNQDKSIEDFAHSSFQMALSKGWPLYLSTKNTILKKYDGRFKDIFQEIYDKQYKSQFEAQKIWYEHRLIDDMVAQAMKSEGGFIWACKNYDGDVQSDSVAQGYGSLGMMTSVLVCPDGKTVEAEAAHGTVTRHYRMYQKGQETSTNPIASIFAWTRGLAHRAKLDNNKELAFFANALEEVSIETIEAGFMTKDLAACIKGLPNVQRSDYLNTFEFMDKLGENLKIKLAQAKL
T cruzi growth-1 – inhibitors of T. cruzi proliferation; T. cruzi beta-gal in NIH3T3, GalScreen luminescence, 90 h; inhibition, % at 8.34 µM; 77,000 compounds, 5.9% hits;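 active = mean inhibition above about 93%, with at least 55% of replicates each passing it, limit read from the data, passing the limit was not always enough; inconclusive = only one of those two conditions holds; inactive = neither condition holds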
Pf Dd2 growth – P. falciparum Dd2 growth inhibition | SYBR Green, 72 h; stronger effect = lower value | activity change, % at 10 µM | 94,000 compounds, 2.3% hits | AID 1159554; in the data active = activity change below about -80%; inconclusive = no clear call, values can overlap the other calls
T cruzi growth-2 – Trypanosoma cruzi proliferation inhibition | shares compounds with T cruzi growth-1 | T. cruzi beta-gal in NIH3T3, GalScreen luminescence, 90 h | inhibition, % at 8.35 µM | 5,600 compounds, 72% hits | AID 651739;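 active = mean replicate inhibition above about 95% and at least 55% of replicates individually reaching it, limit read from the data; inconclusive = only one of the two criteria is met; inactive = neither criterion is met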
T cruzi growth-3 – blocks T. cruzi growth in NIH3T3 host cells | shares compounds with T cruzi growth-1 | T. cruzi beta-gal in NIH3T3, GalScreen luminescence, 90 h | inhibition, % at 2.09 µM | 5,600 compounds, 21% hits | AID 651740;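 active = mean inhibition above about 95%, with at least 55% of replicates also reaching it, limit read from the data; inconclusive = meets just one of the two conditions; inactive = meets neither condition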
3T3 cytotox – kills mouse NIH/3T3 fibroblasts. shares compounds with T cruzi growth-1. NIH/3T3 viability, CellTiter-Glo ATP luminescence, 90 h. cytotoxicity (signal decrease), % at 8.35 µM. 5,600 compounds, 14% hits. AID 651742;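 active = mean signal decrease across replicates above about 35% based on untreated-well scatter, with enough replicates individually passing, limit read from the data; inconclusive = no rule stated though some were filed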
NIH3T3 tox 2 – kills mouse NIH/3T3 fibroblasts; shares compounds with T cruzi growth-1; NIH/3T3 viability, CellTiter-Glo ATP luminescence, 90 h; inhibition, % at 24.9 µM; 5,600 compounds, 56% hits;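 active = mean loss of cell viability signal at or above a set limit, and enough replicates individually reaching it; inconclusive = meets only the mean limit or only the replicate share; inactive = meets neither condition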
Of the large screens only hits and unclear results are named; the others gave an inactive call (follow-up assays come after a bar, where shown).

CCCNC(=O)[C@H]1[C@H](CO)[C@H]2Cn3c(ccc(-c4ccccc4)c3=O)[C@@H]1N2C(=O)CC1CC1	T cruzi growth-1 106.2 (no result: IDH1 mut inh) | T cruzi growth-2 inactive | T cruzi growth-3 inactive | 3T3 cytotox inactive | NIH3T3 tox 2 inactive
Cc1cc(C)cc(N(CC(=O)O)S(C)(=O)=O)c1	none (no result: GASC1 inh, T cruzi growth-1, Pf Dd2 growth)
C[C@@H]1CN([C@@H](C)CO)C(=O)c2cc(NS(=O)(=O)c3ccc(F)cc3)ccc2O[C@@H](C)CCCCO[C@@H]1CN(C)CC1CCCCC1	none (no result: IDH1 mut inh)
Cc1ccccc1S(=O)(=O)N1CC[C@@H]2[C@H]1c1cc(-c3ccc(C#N)cc3)ccc1N[C@@H]2CO	T cruzi growth-1 101.2 (no result: IDH1 mut inh) | T cruzi growth-2 103.6 | T cruzi growth-3 inactive | 3T3 cytotox inactive | NIH3T3 tox 2 42.4
C[C@@H]1CCCCO[C@@H](CN(C)Cc2ccncc2)[C@H](C)CN([C@@H](C)CO)C(=O)c2cc(NS(=O)(=O)c3cccs3)ccc2O1	none (no result: IDH1 mut inh)
CO[C@@H]1CN(C)C(=O)c2cc(NC(=O)c3ccccc3)ccc2OC[C@H](C)N(C)C[C@@H]1C	none
C[C@@H]1CN([C@H](C)CO)C(=O)c2cccc(NC(=O)c3ccc(-c4nccs4)cc3)c2O[C@H]1CN(C)C(=O)Nc1ccc(C(F)(F)F)cc1	GASC1 inh inconclusive, T cruzi growth-1 114.7 (no result: IDH1 mut inh) | T cruzi growth-2 99.9 | T cruzi growth-3 inactive | 3T3 cytotox inactive | NIH3T3 tox 2 71.5
C[C@H](CO)N1C[C@H](C)[C@@H](CN(C)Cc2ccc(C(F)(F)F)cc2)Oc2ccc(NC(=O)Nc3ccccc3)cc2C1=O	none (no result: IDH1 mut inh)
C[C@@H]1CCCCO[C@@H](CN(C)Cc2ccc(Cl)c(Cl)c2)[C@@H](C)CN([C@H](C)CO)C(=O)c2cc(NC(=O)Nc3cccc4ccccc34)ccc2O1	T cruzi growth-1 120 | T cruzi growth-2 103 | T cruzi growth-3 inactive | 3T3 cytotox inactive | NIH3T3 tox 2 inactive
COc1ccc(S(=O)(=O)Nc2ccc3c(c2)C(=O)N([C@@H](C)CO)C[C@H](C)[C@@H](CN(C)S(=O)(=O)c2ccc(OC)cc2)OCCCC[C@@H](C)O3)cc1	T cruzi growth-1 inconclusive | T cruzi growth-2 111 | T cruzi growth-3 inactive | 3T3 cytotox inactive | NIH3T3 tox 2 inactive
COc1ccccc1-c1ccc2c(c1)O[C@H](CN(C)S(=O)(=O)c1ccc(C)cc1)[C@@H](C)CN([C@@H](C)CO)S2(=O)=O	T cruzi growth-1 126 | T cruzi growth-2 104 | T cruzi growth-3 inactive | 3T3 cytotox 39 | NIH3T3 tox 2 36
C[C@H](CO)N1C[C@H](C)[C@H](CN(C)S(=O)(=O)c2ccc(F)cc2)OCCCC[C@H](C)Oc2ccc(NS(=O)(=O)c3ccc(F)cc3)cc2C1=O	T cruzi growth-1 119 (no result: IDH1 mut inh) | T cruzi growth-2 103 | T cruzi growth-3 inactive | 3T3 cytotox inactive | NIH3T3 tox 2 inactive
Cc1noc(C)c1S(=O)(=O)Nc1ccc2c(c1)C(=O)N([C@H](C)CO)C[C@H](C)[C@@H](CN(C)C(=O)Nc1ccc(C(F)(F)F)cc1)OCCCC[C@H](C)O2	T cruzi growth-1 114 | T cruzi growth-2 101 | T cruzi growth-3 inactive | 3T3 cytotox inactive | NIH3T3 tox 2 inconclusive
C[C@H](O)C#Cc1ccc2c(c1)O[C@@H](CN(C)Cc1ccc(-c3ccccc3)cc1)[C@@H](C)CN([C@@H](C)CO)S2(=O)=O	none
COc1ccc(CCNC(=O)C(=O)c2c(C)[nH]c3ccccc23)cc1OC	none (no result: GASC1 inh, T cruzi growth-1, Pf Dd2 growth)
CN1CCN(C(=O)C[C@@H]2C[C@H]3c4cc(NC(=O)c5ccc6c(c5)OCO6)ccc4O[C@H]3[C@@H](CO)O2)CC1	none
Cc1ccc(-c2ccc([C@H]3[C@H](CO)N4CCCCN(C(=O)Nc5cccc(F)c5)C[C@@H]34)cc2)cc1	T cruzi growth-1 106 (no result: IDH1 mut inh) | T cruzi growth-2 99 | T cruzi growth-3 inconclusive | 3T3 cytotox 118 | NIH3T3 tox 2 105
Cc1ccc(C(=O)CSc2nnc(-c3ccccc3[N+](=O)[O-])o2)cc1	none (no result: GASC1 inh, T cruzi growth-1, Pf Dd2 growth)
C[C@H](CO)N1C[C@H](C)[C@@H](CN(C)C(=O)Nc2ccccc2)OCCCC[C@H](C)Oc2ccc(NS(=O)(=O)c3ccc(Cl)cc3)cc2C1=O	none (no result: IDH1 mut inh)
COc1ccc(CN(C)C[C@@H]2Oc3ccc(NC(=O)Nc4ccccc4)cc3C(=O)N([C@@H](C)CO)C[C@@H]2C)cc1	none
COc1ccccc1C#Cc1ccc2c(c1)O[C@H](CN(C)Cc1ccccc1)[C@@H](C)CN([C@@H](C)CO)S2(=O)=O	T cruzi growth-1 121 | T cruzi growth-2 99 | T cruzi growth-3 111 | 3T3 cytotox inactive | NIH3T3 tox 2 99
C[C@@H]1CN([C@H](C)CO)S(=O)(=O)c2ccc(/C=C/c3ccccc3)cc2O[C@@H]1CN(C)Cc1cccnc1	T cruzi growth-1 128 | T cruzi growth-2 inactive | T cruzi growth-3 inactive | 3T3 cytotox 83 | NIH3T3 tox 2 96
C[C@H](CO)N1C[C@H](C)[C@@H](CN(C)C(=O)CC2CC2)Oc2cc(C#CCN(C)C)ccc2S1(=O)=O	T cruzi growth-1 96 | T cruzi growth-2 98 | T cruzi growth-3 inactive | 3T3 cytotox inactive | NIH3T3 tox 2 inactive
O=C(Nc1ccccc1F)N1CCCCN2[C@@H](CO)[C@H](c3ccc(-c4cccnc4)cc3)[C@@H]2C1	T cruzi growth-1 102 (no result: IDH1 mut inh) | T cruzi growth-2 106 | T cruzi growth-3 inactive | 3T3 cytotox inactive | NIH3T3 tox 2 34
C[C@@H]1CCCCO[C@H](CN(C)Cc2ccc(C(F)(F)F)cc2)[C@@H](C)CN([C@@H](C)CO)C(=O)c2cc(NC(=O)Nc3ccc(C(F)(F)F)cc3)ccc2O1	none (no result: IDH1 mut inh)
C[C@@H]1CN([C@@H](C)CO)S(=O)(=O)c2ccc(C#CC3CC3)cc2O[C@@H]1CN(C)C(=O)Nc1cc(F)ccc1F	T cruzi growth-1 103 (no result: IDH1 mut inh) | T cruzi growth-2 114 | T cruzi growth-3 inactive | 3T3 cytotox inactive | NIH3T3 tox 2 28
COc1ccccc1C#Cc1ccc2c(c1)O[C@@H](CN(C)Cc1cccnc1)[C@@H](C)CN([C@H](C)CO)S2(=O)=O	none (no result: IDH1 mut inh, T cruzi growth-1)
C[C@@H]1CCCCO[C@@H](CN(C)CC2CCCCC2)[C@H](C)CN([C@H](C)CO)C(=O)c2cc(NC(=O)Nc3ccc(F)cc3)ccc2O1	T cruzi growth-1 104.6, Pf Dd2 growth -89.9 | T cruzi growth-2 95.0 | T cruzi growth-3 112.4 | 3T3 cytotox inactive | NIH3T3 tox 2 102.4
C[C@@H]1CN([C@@H](C)CO)C(=O)Cc2cc(NS(=O)(=O)c3cn(C)cn3)ccc2O[C@H]1CN(C)Cc1ccc(C(=O)O)cc1	none
CN(C)CC(=O)N1[C@@H]2c3ccc(-c4ccc(F)cc4)c(=O)n3C[C@@H]2[C@@H](CO)[C@@H]1C(=O)NC1CCCC1	T cruzi growth-1 101 (no result: IDH1 mut inh) | T cruzi growth-2 inactive | T cruzi growth-3 inactive | 3T3 cytotox inactive | NIH3T3 tox 2 inactive
